pEC50, pIC50: −log10 of the molar value. Active and inactive are the calls of the source. The rule behind the calls is not given here.

In general, pEC50 refers to −log10 of the EC50, conventionally taken in molar units. The pIC50 is the IC50 on a negative log10 scale, so that one unit is a factor of ten. A low value points to a large IC50.

For the first test, the target named is T1, Vitamin D3 receptor (Homo sapiens, UniProt P11473).
T1 sequence (P11473 whole entry): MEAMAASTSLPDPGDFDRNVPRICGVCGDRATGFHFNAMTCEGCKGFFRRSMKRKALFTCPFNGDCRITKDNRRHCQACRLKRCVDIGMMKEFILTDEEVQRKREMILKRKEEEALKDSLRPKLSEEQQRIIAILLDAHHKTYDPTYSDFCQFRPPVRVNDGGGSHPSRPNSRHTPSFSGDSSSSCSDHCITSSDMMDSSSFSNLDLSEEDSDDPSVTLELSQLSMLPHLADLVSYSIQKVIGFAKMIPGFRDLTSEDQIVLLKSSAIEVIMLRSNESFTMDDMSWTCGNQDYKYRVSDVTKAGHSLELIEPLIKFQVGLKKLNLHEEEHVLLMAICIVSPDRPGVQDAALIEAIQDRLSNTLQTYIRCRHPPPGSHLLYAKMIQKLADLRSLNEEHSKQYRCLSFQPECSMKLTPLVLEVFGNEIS
As to the kind of experiment: Activation of human VDR expressed in HEK293 cells cotransfected CMX-GAL4-RXRalpha and 4-tk-LUC assessed as heterodimerization with RXRalpha by mammalian two-hybrid assay. Format: cell-based.
Details: not given
The method, boiled down: (§1)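 HEK293 cells in DMEM with 5% FBS, per well: 50 ng TK-MH100(UAS)×4-LUC reporter, 10 ng pCMX-β-galactosidase, 15 ng pCMX-VP16-VDR, and 15 ng of a GAL4 fusion. The fusion was RXRα for heterodimerisation, SRC-1 for coactivator binding, N-CoR, or SMRT (NCoR2). Cells were treated across a concentration range. Luciferase was normalised to β-galactosidase.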
On to `C=C1[C@H](O)CC(=C/C=C2\CCC[C@]3(C)[C@@H]([C@H](C)CC#C[C@@H](O)C45CC6CC(CC(C6)C4)C5)CC[C@@H]23)C[C@H]1O`, for which the pEC50 was 9.22.

A further test concerns the target T1, Vitamin D3 receptor. As to the kind of experiment: Displacement of [3H]-1,25(OH)2D3 from GST-fused human VDR-LBD expressed in Escherichia coli BL21.
Details: not given
The essentials: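 hVDR-LBD (aa 140–427) as a GST fusion from E. coli BL21 sonicated lysate, 1 μg in pH 7.5 Tris/KCl/DTT/CHAPS buffer with BSA. Ligand in EtOH was preincubated 30 min at RT. [26,27-methyl-³H]-1,25(OH)₂D₃ was then added for 20 h at 4 °C. Free ligand was removed with dextran-coated charcoal and centrifugation, and bound radioactivity counted. IC50 from at least two triplicate runs.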
(In a radioligand displacement assay an active substance lowers the binding of a labelled ligand.)
The molecule `C=C1[C@H](O)CC(=C/C=C2\CCC[C@]3(C)[C@@H]([C@H](C)CC#C[C@@H](O)C45CC6CC(CC(C6)C4)C5)CC[C@@H]23)C[C@H]1O` showed a pIC50 of 9.30.

Another test concerns HaCaT. As to the kind of experiment: Induction of cathelicidine antimicrobial peptide mRNA expression in human HaCaT cells at 100 nM after 24 hrs by real-time PCR relative to 1-alpha,25-dihydroxyvitamin D3. The test is classed as functional.
Details: not given
The method, boiled down:
(§2)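 Cells seeded at 1 × 10⁴ per well and treated 24 h later with ethanol vehicle or 100 nM ligand for 24 h. Total RNA taken by a chloroform method, reverse-transcribed, and target mRNA quantified by SYBR Green real-time PCR, normalized to ACTIN mRNA. Culture media: HEK293 in DMEM 5% FBS; SW480 and HaCaT in DMEM 10% FBS; MG63 in MEM 10% FBS; THP-1 and U937 in RPMI1640 10% FBS; all at 37 °C, 5% CO₂.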
Background: Real-time PCR tracks product formation cycle by cycle.
`C=C1[C@H](O)CC(=C/C=C2\CCC[C@]3(C)[C@@H]([C@H](C)CC#C[C@@H](O)C45CC6CC(CC(C6)C4)C5)CC[C@@H]23)C[C@H]1O`: the Activity was found to be 60%.

For the next test, the target named is T1, Vitamin D3 receptor. The test is described as follows: Activation of human VDR expressed in HEK293 cells cotransfected CMX-GAL4-NCoR2 and 4-tk-LUC assessed as inhibition of NCoR2 binding to VDR by mammalian two-hybrid assay. Format: cell-based.
Details: not given
The essentials:
as §1
Take `C=C1[C@H](O)CC(=C/C=C2\CCC[C@]3(C)[C@@H]([C@H](C)CC#C[C@@H](O)C45CC6CC(CC(C6)C4)C5)CC[C@@H]23)C[C@H]1O`: the pEC50 was 9.30.

A further test has as its system THP-1. The test is described as follows: Induction of cathelicidine antimicrobial peptide mRNA expression in human THP1 cells at 100 nM after 24 hrs by real-time PCR relative to 1-alpha,25-dihydroxyvitamin D3. Format: functional.
Details: not given
The method, boiled down:
as §2
`C=C1[C@H](O)CC(=C/C=C2\CCC[C@]3(C)[C@@H]([C@H](C)CC#C[C@@H](O)C45CC6CC(CC(C6)C4)C5)CC[C@@H]23)C[C@H]1O` had an Activity of 105%.

The test system of the next test is HEK293. The test is described as follows: Induction of cyp24A1 mRNA expression in HEK293 cells at 100 nM after 24 hrs by real-time PCR. The test is classed as functional, cell-based. Particulars: Homo sapiens. The method, boiled down: as §2
Consider `C=C1[C@H](O)CC(=C/C=C2\CCC[C@]3(C)[C@@H]([C@H](C)CC#C[C@@H](O)C45CC6CC(CC(C6)C4)C5)CC[C@@H]23)C[C@H]1O`, for which the outcome was Active.

For a further test, the system named is U-937. As to the kind of experiment: Induction of cathelicidine antimicrobial peptide mRNA expression in human U937 cells at 100 nM after 24 hrs by real-time PCR relative to 1-alpha,25-dihydroxyvitamin D3.
Details: not given
Format: functional. The essentials: as §2
As for `C=C1[C@H](O)CC(=C/C=C2\CCC[C@]3(C)[C@@H]([C@H](C)CC#C[C@@H](O)C45CC6CC(CC(C6)C4)C5)CC[C@@H]23)C[C@H]1O`, the Activity is 125%.

In a further test the target is T1, Vitamin D3 receptor. As to the kind of experiment: Activation of human VDR expressed in HEK293 cells cotransfected CMX-GAL4-SRC1 and 4-tk-LUC assessed as SRC1 interaction with AF2 surface of VDR by mammalian two-hybrid assay. Format: cell-based.
Details: not given
The essentials: as §1
With `C=C1[C@H](O)CC(=C/C=C2\CCC[C@]3(C)[C@@H]([C@H](C)CC#C[C@@H](O)C45CC6CC(CC(C6)C4)C5)CC[C@@H]23)C[C@H]1O`, the negative logarithm of the EC50 (pEC50) was 8.82.

The subject of the next test is SW480. As to the kind of experiment: Induction of TRPV6 mRNA expression in human SW480 cells at 100 nM after 24 hrs by real-time PCR relative to 1-alpha,25-dihydroxyvitamin D3. The test is classed as functional.
Details: not given
The method, boiled down:
as §2
For the molecule `C=C1[C@H](O)CC(=C/C=C2\CCC[C@]3(C)[C@@H]([C@H](C)CC#C[C@@H](O)C45CC6CC(CC(C6)C4)C5)CC[C@@H]23)C[C@H]1O`, the Activity is 65%.

A further test addresses T2, Vitamin D3 receptor (Homo sapiens) (UniProt P11473).
T2 sequence (whole entry): T1 sequence (P11473 whole entry)
The conditions noted are these: HEK293, 10 to 1000 nM.
For `C=C1[C@H](O)CC(=C/C=C2\CCC[C@]3(C)[C@@H]([C@H](C)CC#C[C@@H](O)C45CC6CC(CC(C6)C4)C5)CC[C@@H]23)C[C@H]1O`, the inhibition result is “inactive”.

The target in another test is T1, Vitamin D3 receptor. As to the kind of experiment: Activation of human VDR expressed in HEK293 cells cotransfected CMX-GAL4-N-CoR and 4-tk-LUC assessed as inhibition of N-CoR binding to VDR by mammalian two-hybrid assay. Format: cell-based.
Details: not given
The essentials:
as §1
In the case of `C=C1[C@H](O)CC(=C/C=C2\CCC[C@]3(C)[C@@H]([C@H](C)CC#C[C@@H](O)C45CC6CC(CC(C6)C4)C5)CC[C@@H]23)C[C@H]1O`, the pEC50 was 9.40.

In another test the test system is U-937. The test is described as follows: Induction of cyp24A1 mRNA expression in human U937 cells at 100 nM after 24 hrs by real-time PCR relative to 1-alpha,25-dihydroxyvitamin D3. The test is classed as functional.
Details: not given
The essentials: as §2
As for `C=C1[C@H](O)CC(=C/C=C2\CCC[C@]3(C)[C@@H]([C@H](C)CC#C[C@@H](O)C45CC6CC(CC(C6)C4)C5)CC[C@@H]23)C[C@H]1O`, the Activity stood at 85%.

A further test relates to THP-1. As to the kind of experiment: Induction of cyp24A1 mRNA expression in human THP1 cells at 100 nM after 24 hrs by real-time PCR relative to 1-alpha,25-dihydroxyvitamin D3. Format: functional.
Details: not given
The method, boiled down: as §2
Turning to `C=C1[C@H](O)CC(=C/C=C2\CCC[C@]3(C)[C@@H]([C@H](C)CC#C[C@@H](O)C45CC6CC(CC(C6)C4)C5)CC[C@@H]23)C[C@H]1O`, the Activity is listed as 70%.

In another test the test system is SW480. As to the kind of experiment: Induction of cyp24A1 mRNA expression in human SW480 cells at 100 nM after 24 hrs by real-time PCR relative to 1-alpha,25-dihydroxyvitamin D3. The test is classed as functional.
Details: not given
The method, boiled down:
as §2
As for `C=C1[C@H](O)CC(=C/C=C2\CCC[C@]3(C)[C@@H]([C@H](C)CC#C[C@@H](O)C45CC6CC(CC(C6)C4)C5)CC[C@@H]23)C[C@H]1O`, the Activity was found to be 50%.

The target in a further test is T1, Vitamin D3 receptor. As to the kind of experiment: Transactivation of human VDR expressed in HEK293 cells cotransfected with mouse VDRE, Tk-Sppx3-LUC reporter plasmid measured after 24 hrs by luciferase reporter assay. Format: cell-based.
Details: not given
The method, boiled down:
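HEK293 cells in DMEM with 5% FBS, calcium phosphate-transfected per well with 50 ng TK-Spp×3-LUC (mouse osteopontin VDRE), 10 ng pCMX-β-galactosidase, 15 ng pCMX-VDR and 15 ng pCMX-RXRα. Compounds were tested across a concentration range and cells harvested after 16–24 h. Luciferase was normalised to β-galactosidase. EC50 and efficacy relative to 1,25(OH)₂D₃.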
(In general: A reporter such as luciferase makes a cellular process visible.)
`C=C1[C@H](O)CC(=C/C=C2\CCC[C@]3(C)[C@@H]([C@H](C)CC#C[C@@H](O)C45CC6CC(CC(C6)C4)C5)CC[C@@H]23)C[C@H]1O` gave a pEC50 of 10.15.

The next test concerns HaCaT. As to the kind of experiment: Induction of cyp24A1 mRNA expression in human HaCaT cells at 100 nM after 24 hrs by real-time PCR relative to 1-alpha,25-dihydroxyvitamin D3. The test is classed as functional.
Details: not given
The method, boiled down: as §2
`C=C1[C@H](O)CC(=C/C=C2\CCC[C@]3(C)[C@@H]([C@H](C)CC#C[C@@H](O)C45CC6CC(CC(C6)C4)C5)CC[C@@H]23)C[C@H]1O` displayed an Activity of 30%.

Another test has as its system MG-63. The test is described as follows: Induction of cyp24A1 mRNA expression in human MG63 cells at 100 nM after 24 hrs by real-time PCR relative to 1-alpha,25-dihydroxyvitamin D3. Format: functional.
Details: not given
The method, boiled down: as §2
For the molecule `C=C1[C@H](O)CC(=C/C=C2\CCC[C@]3(C)[C@@H]([C@H](C)CC#C[C@@H](O)C45CC6CC(CC(C6)C4)C5)CC[C@@H]23)C[C@H]1O`, the Activity was 50%.

Values taken from ChEMBL document CHEMBL3259615, “Combination of triple bond and adamantane ring on the vitamin D side chain produced partial agonists for vitamin D receptor” (J Med Chem, 2014).
